Activity calls are given as the source filed them. No cut-off for these calls is given here.
Tests used:
[1] = biological target: BDNF/NT-3 growth factors receptor (Rattus norvegicus) (UniProt Q63604); assay: Agonist activity at TrkB in E17 rat primary cortical neurons assessed as AKT phosphorylation at Ser 473 at 500 nM after 15 mins by ELISA; format: functional, cell-based; conditions: Cerebral cortex neuron
[2] = biological target: BDNF/NT-3 growth factors receptor (Rattus norvegicus) (UniProt Q63604); assay: Agonist activity at TrkB in E17 rat primary cortical neurons assessed as TrkB phosphorylation at 817 at 500 nM after 15 mins by immunoblotting; format: functional, cell-based; conditions: Cerebral cortex neuron
Summary of the method: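 Rat cortical neurons from E17 embryos, 13 DIV, were treated with 500 nM compound for 15 min. Lysates were run on 10% SDS-PAGE and immunoblotted with p-TrkB Y817 antibody at 1:20,000–40,000.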

[3] = biological target: BDNF/NT-3 growth factors receptor (Rattus norvegicus) (UniProt Q63604); assay: Agonist activity at TrkB in E17 rat primary cortical neurons by immunoblotting; format: functional, cell-based; conditions: Cerebral cortex neuron
[4] = biological target: BDNF/NT-3 growth factors receptor (Rattus norvegicus) (UniProt Q63604); assay: Agonist activity at TrkB in E17 rat primary rat cortical neurons assessed as AKT phosphorylation at Ser 473 at 500 nM after 15 mins by ELISA; format: functional
[5] = tested on: Mus musculus; assay: Neuroprotective activity in C57BL/6J mouse assessed as inhibition of kainic acid-induced caspase 3 activation in hippocampus region at 5 mg/kg, po administered 2 to 8 hrs prior to kainic acid challenge measured after 2 hrs by immunoblotting; format: functional, organism-based; parameters: dose 5 mg/kg
Summary of the method: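 C57BL/6J mice dosed orally by gavage at 5 mg/kg. Kainic acid 20 mg/kg i.p. given at 0, 2 or 6 h after dosing. Mice killed 2 h after kainic acid; hippocampal lysates immunoblotted with anti-p-TrkB and anti-active caspase-3.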

[6] = biological target: BDNF/NT-3 growth factors receptor (Rattus norvegicus) (UniProt Q63604); assay: Agonist activity at TrkB in E17 rat primary cortical neurons assessed as AKT phosphorylation at Ser 473 at 500 nM after 15 mins by ELISA relative to control; format: functional, cell-based; conditions: Cerebral cortex neuron
[7] = biological target: BDNF/NT-3 growth factors receptor (Rattus norvegicus) (UniProt Q63604); assay: […] in E17 rat primary cortical neurons at 500 nM after 15 mins by immunoblotting; conditions: Cerebral cortex neuron
Summary of the method: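 Primary cortical neurons from E17 rat embryos, 13 DIV, exposed to compound at 500 nM for 15 min. Lysates resolved on 10% SDS-PAGE and immunoblotted for phospho-TrkB (p-TrkB Y817 antibody, 1:20,000–40,000) alongside other signalling antibodies.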

Sequence of BDNF/NT-3 growth factors receptor (Rattus norvegicus) (Q63604 whole entry): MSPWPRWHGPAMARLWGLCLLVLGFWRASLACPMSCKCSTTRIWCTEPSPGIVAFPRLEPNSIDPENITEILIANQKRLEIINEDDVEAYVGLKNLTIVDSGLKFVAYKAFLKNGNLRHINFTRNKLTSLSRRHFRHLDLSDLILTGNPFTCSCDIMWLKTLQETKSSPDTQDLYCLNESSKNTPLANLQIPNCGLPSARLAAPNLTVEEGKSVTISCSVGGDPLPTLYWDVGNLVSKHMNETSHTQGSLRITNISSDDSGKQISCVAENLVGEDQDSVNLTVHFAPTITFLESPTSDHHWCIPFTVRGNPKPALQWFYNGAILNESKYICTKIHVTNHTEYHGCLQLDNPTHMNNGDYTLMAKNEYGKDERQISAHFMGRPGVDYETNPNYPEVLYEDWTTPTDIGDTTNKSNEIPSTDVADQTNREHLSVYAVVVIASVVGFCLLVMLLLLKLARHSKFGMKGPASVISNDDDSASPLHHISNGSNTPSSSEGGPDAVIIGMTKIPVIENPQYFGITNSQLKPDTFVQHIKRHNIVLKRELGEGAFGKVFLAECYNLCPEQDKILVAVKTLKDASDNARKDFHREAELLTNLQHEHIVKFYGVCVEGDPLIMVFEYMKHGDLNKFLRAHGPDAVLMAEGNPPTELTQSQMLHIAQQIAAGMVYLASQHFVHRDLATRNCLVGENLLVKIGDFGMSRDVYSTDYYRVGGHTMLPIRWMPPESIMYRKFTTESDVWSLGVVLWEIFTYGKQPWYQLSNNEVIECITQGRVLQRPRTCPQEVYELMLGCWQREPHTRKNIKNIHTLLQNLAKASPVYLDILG

Row | Compound | Activity [1] | further results
1 | COc1cc(-c2oc3cc(O)ccc3c(=O)c2O)cc(OC)c1OC | inactive | 
2 | O=c1c(O)c(-c2ccccc2O)oc2ccccc12 | inactive | 
3 | O=c1c(O)c(-c2ccccc2O)oc2c(O)c(O)ccc12 | Active | Activity [2]: Active
4 | COc1ccc(-c2c(C)c3ccc(O)cc3oc2=O)cc1 | inactive | 
5 | COc1cccc(-c2cc(=O)c3ccc(O)cc3o2)c1 | inactive | 
6 | O=c1cc(-c2ccccc2)oc2ccccc12 | inactive | 
7 | O=c1cc(-c2ccc(O)cc2)oc2c(O)c(O)ccc12 |  | Activity [2]: Active
8 | O=c1cc(-c2ccc(O)c(O)c2)oc2cc(O)ccc12 | inactive | 
9 | COc1ccccc1-c1cc2ccc(O)cc2oc1=O | inactive | 
10 | O=c1cc(-c2cc(O)cc(O)c2)oc2ccccc12 | inactive | 
11 | O=c1cc(-c2ccccc2)oc2cc(O)c(O)c(O)c12 | inactive | 
12 | O=c1cc(-c2ccc(O)cc2)oc2ccccc12 | inactive | 
13 | O=c1cc(-c2ccccc2)oc2cc(O)ccc12 | inactive | 
14 | O=c1c(-c2ccccc2)coc2cc(O)ccc12 | inactive | 
15 | COc1cccc(-c2oc3ccccc3c(=O)c2OC)c1 | inactive | 
16 | O=c1cc(-c2cccc(O)c2)oc2ccccc12 | inactive | 
17 | O=c1c(O)c(-c2ccccc2)oc2ccccc12 | inactive | 
18 | COc1ccc2c(=O)cc(-c3ccccc3)oc2c1OC | inactive | Activity [3]: Active
19 | O=c1cc(-c2ccccc2)oc2cc(O)cc(O)c12 | inactive | 
20 | O=c1cc(-c2ccc(O)cc2O)oc2ccccc12 | inactive | 
21 | O=c1cc(-c2cccc(O)c2O)oc2ccccc12 | inactive | 
22 | O=c1cc(-c2cccc(O)c2)oc2cc(O)c(O)cc12 | Active | 
23 | O=c1cc(-c2cncnc2)oc2c(O)c(O)ccc12 |  | Activity [4]: Active
24 | COc1ccc(-c2cc(=O)c3ccc(O)cc3o2)cc1 | inactive | Activity [2]: Active

Row | Compound | Activity [1] | further results
25 | O=c1cc(-c2ccccc2)oc2ccc(O)c(O)c12 | inactive | 
26 | O=c1c(O)c(-c2cccc(O)c2)oc2ccccc12 | inactive | 
27 | C=C(C)[C@H]1CN[C@H](C(=O)O)[C@H]1CC(=O)O |  | inhibition [5]: Active
28 | O=c1cc(-c2ccccc2)oc2ccc(O)cc12 | inactive | 
29 | O=c1cc(-c2cccc(O)c2)oc2c1ccc1ccccc12 | inactive | 
30 | O=c1cc(-c2ccccc2)oc2c(O)c(O)cc(O)c12 | Active | Activity [2]: Active
31 | O=c1cc(-c2cccc(O)c2)oc2c(O)c(O)ccc12 |  | Activity [2]: Active; fold change (FC) [6]: 2
32 | O=c1cc(-c2ccccc2)[nH]c2c(O)c(O)ccc12 |  | Activity [4]: inactive
33 | O=c1cc(-c2ccccc2O)oc2c(O)c(O)ccc12 | Active | Activity [2]: Active
34 | O=c1cc(-c2ccccc2)oc2cc(O)c(O)cc12 | Active | 
35 | O=c1c(O)c(-c2cccc(O)c2)oc2cc(O)ccc12 | inactive | 
36 | O=c1cc(-c2cccc(O)c2)oc2cc(O)ccc12 | Active | Activity [2]: Active
37 | COc1cccc(-c2cc(=O)c3ccccc3o2)c1OC | inactive | 
38 | O=c1cc(-c2ccccc2O)oc2ccccc12 | inactive | 
39 | O=c1cc(-c2ccccc2)oc2cccc(O)c12 | inactive | 
40 | COc1ccc2c(=O)cc(-c3ccccc3)oc2c1O | Active | Activity [2]: Active; Activity [3]: Active
41 | COc1cccc(-c2cc(=O)c3ccc(OC)cc3o2)c1 | inactive | 
42 | C[S+](C)[O-] | inactive | 
43 | COc1c(O)ccc2c(=O)c(-c3ccc(Cl)cc3)coc12 | inactive | 
44 | O=c1c(O)c(-c2ccc(O)c(O)c2)oc2c(O)c(O)cc(O)c12 |  | inhibition [7]: Active
45 | O=c1cc(-c2ccc(F)cc2)[nH]c2c(O)c(O)ccc12 |  | Activity [4]: inactive
46 | O=c1c(O)c(-c2ccccc2)oc2cc(O)ccc12 | Active | Activity [2]: Active
47 | O=c1cc(-c2ccc(O)c(O)c2)oc2ccccc12 | inactive | 

— ChEMBL document CHEMBL1800034, “A synthetic 7,8-dihydroxyflavone derivative promotes neurogenesis and exhibits potent antidepressant effect” (J Med Chem, 2010)
